Measurements as given in ChEMBL document CHEMBL3580549, “Lignan Glycosides from the Twigs of Chaenomeles sinensis and Their Biological Activities” (J Nat Prod, 2015).

What was measured:
[1] = Cytotoxicity against mouse BV2 cells assessed as cell viability at 20 uM by MTT assay relative to control; format: cell-based, BV-2; settings: read-out: Activity
SK-MEL-2 = experiment: Cytotoxicity against human SK-MEL-2 cells by SRB assay; format: functional, cell-based
HCT-15 = experiment: Cytotoxicity against human HCT15 cells by SRB assay; format: functional, cell-based
A549 = experiment: Cytotoxicity against human A549 cells by SRB assay; format: functional, cell-based
SK-OV-3 = experiment: Cytotoxicity against human SKOV3 cells by SRB assay; format: functional, cell-based
C6 = experiment: Neuroprotective activity in rat C6 cells assessed as stimulation of NGF release at 20 uM after 24 hrs by ELISA relative to control; format: functional
Method in brief: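 C6 rat glioma cells were treated with each compound at 20 μM, and NGF secreted into the medium was measured. Stimulation is given as percent of control, and 6-shogaol was the positive control.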

[2] = Antiinflammatory activity against LPS-stimulated mouse BV2 cells assessed as inhibition of nitric oxide production preincubated for 30 mins followed by LPS stimulation measured after 24 hrs by Griess assay; format: functional, cell-based; settings: BV-2
Method in brief: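 Murine BV2 microglial cells were activated with lipopolysaccharide. NO released into the culture medium was measured, and IC50 was derived from the inhibition of NO production. L-NMMA was the positive control.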

Structure (SMILES) | viability at 20 µM [1] | IC50 (SK-MEL-2) | IC50 (HCT-15) | IC50 (A549) | IC50 (SK-OV-3) | Activity (C6) | IC50 [2]
COc1cc([C@H]2Oc3c(OC)cc(CCCO)cc3[C@@H]2CO[C@@H]2O[C@@H](C)[C@H](O)[C@@H](O)[C@H]2O)cc(OC)c1O | 98.2% | > 10 µM | > 10 µM | > 10 µM | > 10 µM | 151.74% | 
COc1cc([C@H]2c3c(cc(OC)c(O)c3OC)C[C@@H](CO)[C@@H]2CO[C@@H]2O[C@H](CO)[C@@H](O)[C@H](O)[C@H]2O)cc(OC)c1O | 99.7% | > 10 µM | > 10 µM | > 10 µM | > 10 µM |  | 37.7 µM
COc1cc(C[C@@H]2CO[C@@H](c3ccc(O)c(OC)c3)[C@@H]2CO[C@@H]2O[C@@H](C)[C@H](O)[C@@H](O)[C@H]2O)ccc1O | 102% | > 10 µM | > 10 µM | > 10 µM | > 10 µM | 144.31% | 180 µM
COc1cc(C[C@@H]2CO[C@@H](c3cc(OC)c(O)c(OC)c3)[C@@H]2CO[C@@H]2O[C@@H](C)[C@H](O)[C@@H](O)[C@H]2O)cc(OC)c1O | 97.1% | > 10 µM | > 10 µM | > 10 µM | > 10 µM |  | 199 µM
COc1cc(C[C@H](CO)[C@@H](CO[C@@H]2O[C@@H](C)[C@H](O)[C@@H](O)[C@H]2O)Cc2cc(OC)c(O)c(OC)c2)cc(OC)c1O | 104% | > 10 µM | > 10 µM | > 10 µM | > 10 µM | 167.61% | 21.3 µM
COc1cc([C@H]2c3cc(O)c(OC)cc3C[C@@H](CO)[C@@H]2CO[C@@H]2O[C@@H](C)[C@H](O)[C@@H](O)[C@H]2O)ccc1O [AVICULIN] | 96.1% | > 10 µM | > 10 µM | > 10 µM | > 10 µM | 123.06% | 40.2 µM
COc1cc([C@@H]2Oc3c(OC)cc(CCCO)cc3[C@H]2CO[C@@H]2O[C@@H](C)[C@H](O)[C@@H](O)[C@H]2O)cc(OC)c1O | 104% | > 10 µM | > 10 µM | > 10 µM | > 10 µM | 106.85% | 
COc1cc(C[C@H]2CO[C@@H](c3cc(OC)c(O)c(OC)c3)[C@H]2CO[C@@H]2O[C@@H](C)[C@H](O)[C@@H](O)[C@H]2O)cc(OC)c1O | 113% | > 10 µM | > 10 µM | > 10 µM | > 10 µM | 124.67% | 29.8 µM
COc1cc([C@H]2c3c(cc(OC)c(O)c3OC)C[C@@H](CO)[C@@H]2CO[C@@H]2O[C@@H](C)[C@H](O)[C@@H](O)[C@H]2O)cc(OC)c1O | 99.1% | > 10 µM | > 10 µM | > 10 µM | > 10 µM |  | 31.9 µM
CNC(=N)NCCC[C@H](N)C(=O)O [TILARGININE] | 106% |  |  |  |  |  | 24.8 µM
COc1cc([C@H]2Oc3c(OC)cc(CCCO)cc3[C@@H]2CO[C@@H]2O[C@@H](C)[C@H](O)[C@@H](O)[C@H]2O)ccc1O | 97.4% | > 10 µM | > 10 µM | > 10 µM | > 10 µM | 102.88% | 
CCCCC/C=C/C(=O)CCc1ccc(O)c(OC)c1 [SHOGAOL] |  |  |  |  |  | 141.75% | 
COc1cc([C@H]2Oc3c(OC)cc(CCCO)cc3[C@@H]2CO[C@@H]2O[C@H](CO)[C@@H](O)[C@H](O)[C@H]2O)ccc1O | 97.2% | > 10 µM | > 10 µM | > 10 µM | > 10 µM | 140.04% | 
